# PP1 counter: blocks human PP1-alpha phosphatase, a PP5 counter-screen. P62136. purified PP1alpha, OMFP fluorescence. AID 2235. 320,000 tested, 0.9% active. inhibition, % at 6.7 µM;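 active = inhibition above the mean inhibition of all tested compounds plus 3 SD, computed separately for each screening campaign, cut at about 15% in these data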
# Fh CTSL1 inh: blocks F. hepatica cathepsin L1 in PFM18AAP counter-screen; recombinant F. hepatica cathepsin L1, Z-Leu-Arg-MCA fluorescence; inhibition, % at 5.96 µM; 300,000 tested, 0.49% active;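 active = inhibition above the mean of all tested compounds plus 3 SD, set per screening campaign, cut at about 17% in these data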;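 also: 0% = plate median of test compound wells and 100% = 1 µM Z-Phe-Ala-diazomethylketone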
# core dimer inh: HCV core protein dimerization inhibition; TR-FRET GST/Flag-core106 dimerization, 1536-well; 300,000 tested, 0.33% active; inhibition, % at 5 µM; AID 1899;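 active = inhibition above the mean of all tested compounds plus 3 SD, set per screening campaign, cut at about 45% in these data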
#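 Assay system: tagged HCV core106 pair (GST and Flag); medium: KF-containing HEPES buffer, pH 7.45, DTT, CHAPS, BSA; also added: Eu donor and XL665 acceptor anti-tag antibodies; dosing: 5 µM single dose; timing: compound-protein-antibody incubation 4 h at 22.5 °C; signal: TR-FRET 671 and 617 nm emission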
# NadD block: NadD (S. aureus) enzyme inhibition. 360,000 tested, 0.78% active. inhibition, % at 20 µM. purified NadD enzyme, colorimetric absorbance read-out; in the data active = inhibition above about 26%
# PP5 primary: blocks human protein phosphatase 5 activity | inhibition, % at 6.7 µM | P53041 | 320,000 tested, 0.18% active | purified PP5c, OMFP substrate fluorescence;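 active = inhibition above the campaign's mean inhibition across all tested compounds plus 3 SD, cut at about 9.5% in these data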;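 also: 0% = DMSO only and 100% = 100 µM cantharidin control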
# Target sequence (P53041 whole entry, looked up): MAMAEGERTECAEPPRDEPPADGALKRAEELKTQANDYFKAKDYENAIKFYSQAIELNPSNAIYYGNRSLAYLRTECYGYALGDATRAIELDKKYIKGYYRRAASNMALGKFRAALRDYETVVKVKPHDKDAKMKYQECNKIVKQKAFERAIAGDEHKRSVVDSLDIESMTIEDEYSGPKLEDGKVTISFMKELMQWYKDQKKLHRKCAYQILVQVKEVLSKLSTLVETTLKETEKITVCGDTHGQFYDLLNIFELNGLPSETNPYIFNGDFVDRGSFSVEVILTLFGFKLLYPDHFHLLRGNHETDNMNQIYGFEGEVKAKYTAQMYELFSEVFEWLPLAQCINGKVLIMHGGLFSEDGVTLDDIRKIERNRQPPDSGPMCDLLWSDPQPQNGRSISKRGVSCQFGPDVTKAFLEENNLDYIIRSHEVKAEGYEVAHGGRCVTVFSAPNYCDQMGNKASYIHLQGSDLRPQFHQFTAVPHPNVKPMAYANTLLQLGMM
# Myeloid diff 2: myeloid differentiation induction. ER-HoxA9 myeloid progenitors, lysozyme-GFP differentiation, flow cytometry. calls only at 10 µM. 360,000 tested, 1% active. AID 624256;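 active = normalized GFP-positive differentiation at or above the plate's own cutoff, the solvent-only control mean plus 3 SD; inconclusive = no clear call, values can overlap the other calls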;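 also: cells exposed to compound for four days before flow analysis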
# NadD conf: NadD (S. aureus) inhibition, single concentration confirmation. shares compounds with NadD block. 2,000 tested, 13% active. purified S. aureus NadD, colorimetric enzyme assay. inhibition, % at 20 µM; in the data active = inhibition mostly above about 42%, no sharp cut-off; inactive = mostly below about 42%
# * = called active by the depositor; i = inactive; ? = inconclusive; . = not tested or not shown. Compounds with a hit are over-represented: about 3.1% of the library has one in this group of screens.
SMILES,PP1 counter,Fh CTSL1 inh,core dimer inh,NadD block,PP5 primary,Myeloid diff 2,NadD conf
COc1ccc(NC(=O)C2CCC(C(C)(C)C)CC2)cc1S(=O)(=O)N1CCOCC1 (stereo not drawn),5.8,.,.,-2.2,3.9,i,.
COC(=O)c1ccc(Cn2nnc3c(=O)[nH]c(C4CCCN(S(=O)(=O)c5cccc(Cl)c5)C4)nc32)cc1 (stereo not drawn),-1.8,7.7,32.1,32.6*,-1.2,i,14.7
CC(C)C[C@H]1CN([C@@H](Cc2ccc(O)cc2)CN2CCC[C@@H]2CN2C(=S)NC[C@@H]2Cc2ccccc2)C(=S)N1CCc1ccccc1,.,.,.,31.8*,.,?,9.4
O=C(COc1ccc(Cl)cc1Br)Nc1nnc(C2CC2)s1,6.3,.,.,9.3,0.9,i,.
COc1ccccc1C(=O)C1CCCN(C(=O)c2cnn(C(C)C)c2)C1 (stereo not drawn),-1.4,1.1,-4.8,-0.8,-0.2,i,.
Cc1ccc(N2C(=O)[C@@H]3[C@H](C2=O)[C@H]2C=C(C(=O)c4ccccc4)C=CN2[C@@H]3C(=O)c2ccc(Cl)cc2)cc1,12.7,-1.3,40.4,2.8,2.2,i,.
CN(C)c1ccc(Sc2nnc(NC(=O)Nc3ccc(Cl)cc3Cl)s2)cc1,0.1,2.4,5.8,39.1*,-0.8,i,6.6
CSc1ncnc2c1ncn2CCCNCc1ccc2c(c1)OCO2,.,.,.,4.3,.,i,.
O=C(Nc1ccc(Cl)cc1)[C@@H]1[C@@H]2C(=O)N(c3cccc(F)c3)C(=O)[C@@H]2[C@H]2C=CC=NN21,0.6,1.6,19.6,20.6,-1.9,i,.
Cc1ccc(C)c(S(=O)(=O)c2c(N)n(/N=C/c3ccco3)c3nc4ccccc4nc23)c1,5.4,5.8,27.4,31.5*,5.1,i,1.1
Nc1ccc(O)c(-c2nc3ccccc3s2)c1,10.3,4.4,82.0*,63.4*,1.5,i,22.9
Clc1ccc(Cn2c(/C=C/c3ccco3)nc3ccccc32)cc1,4.1,0.4,58.2*,34.1*,2.3,i,42.7
CNc1nc(-c2ccc3c(c2)CCN3C(=O)c2ccccc2C)cs1,0.9,-7.2,10.7,9.4,0.9,i,.
COc1ccc(-c2csc(NC(=S)NC(=O)c3cccs3)n2)cc1Br,-4.0,0.5,7.5,24.6*,1.1,i,3.2
O=c1c2c3nc4ccccc4nc3n(Cc3ccccc3)c2ncn1Cc1ccco1,.,.,.,39.1*,.,i,14.1
CC(C)c1ccc(NC(=O)CSc2nc3ccsc3c(=O)n2Cc2ccc(C(=O)O)cc2)cc1,8.5,1.1,13.8,31.6*,6.0,i,45.9
CSc1nc(SCC(=O)O)c2sc3nc(-c4ccccc4)c4c(c3c2n1)CCC4,.,.,.,28.3*,.,i,-0.3
CCc1ccc(N=C2NC(=O)/C(=C/c3cc(OC)c(OC)c(OC)c3)S2)cc1,13.2,5.2,-0.3,4.9,2.2,i,.
CCOc1ccc2[nH]c3nc(SCC(=O)OC(C)C)nnc3c2c1,-3.2,-2.2,0.3,-1.7,0.3,i,.
CC(C)N1CCC1(C)C(=O)Nc1ccc2cn[nH]c2c1 (stereo not drawn),.,.,.,-0.2,.,i,.
CCOC(=O)[C@H]1[C@H]2COc3cc(OC)ccc3[C@@H]2N2C(=O)c3c(C)cc(C)cc3NC(=O)[C@@]12C,.,.,.,5.4,.,i,.
CC[n+]1c(/C=C/N(C)c2ccccc2)oc2ccc(Cl)cc21,-1.5,5.0,3.4,2.3,2.1,i,.
Cc1ccccc1-n1nc2c(c1NC(=O)/C=C\c1ccc3c(c1)OCO3)CSC2,12.2,12.4,35.4,28.1,0.5,i,.
O=C(CN1CCN(S(=O)(=O)/C=C/c2ccccc2)CC1)NCC(F)(F)F,0.4,-1.5,5.8,1.0,0.8,i,.
CCOC(=O)C1CCN(Cc2cc(Cl)c3ccccc3c2O)CC1,4.3,-7.2,-11.5,2.4,1.8,i,.
SMILES,PP1 counter,Fh CTSL1 inh,core dimer inh,NadD block,PP5 primary,Myeloid diff 2,NadD conf
CCN(C(=O)C(C)OC(=O)CCCNC(=O)c1ccc(Cl)cc1)c1ccccc1 (stereo not drawn),-3.4,2.8,-0.1,-1.0,-1.0,i,.
COc1ccc(/C=N\NC(=O)c2ccccc2)cc1COc1ccccc1,-1.9,2.9,5.7,-5.6,0.4,i,.
COc1cc(/C=C2/C(=N)N3C(c4ccccc4)=CSC3=NC2=O)ccc1OCC(=O)O,-0.1,-0.6,10.5,3.7,-0.2,i,.
Cn1c(N)c(C(=O)COC(=O)c2cc(C3CC3)nc3ccccc23)c(=O)n(Cc2ccccc2)c1=O,-0.3,-2.0,6.3,42.7*,6.9,i,7.1
C/C(CC(=O)Nc1ccccn1)=N\NC(=O)C(=O)Nc1cccc(C)c1,1.6,-1.1,0.0,-2.1,2.2,i,.
N#CC1=C(N)NC(SCC(=O)c2ccc(Cl)cc2)=C(C#N)C12CCCC2,8.2,0.0,3.5,33.0*,2.8,i,38.1
C=CCNc1nc(NCc2ccc(NC(C)=O)cc2)c2sc(-c3ccccc3)cc2n1,.,.,.,31.5*,.,?,21.5
Cc1[nH]n(-c2ccccc2)c(=O)c1C=Nc1cnc2ccccc2c1,-1.4,3.6,-4.6,-9.5,-0.6,i,.
Cc1ccc(C(=O)Nn2c(N)c(S(=O)(=O)c3ccc(C)cc3)c3nc4ccccc4nc32)cc1,2.5,2.8,4.3,30.4*,-0.5,i,31.8
CCCN(CCC)S(=O)(=O)c1ccc(C(=O)NNc2nc(-c3ccccc3)c3cc(Br)ccc3n2)cc1,6.7,0.6,23.7,36.0*,0.0,i,3.1
O=C(CSc1nnc(-c2cc3ccccc3cc2O)n1Cc1ccco1)N1CCc2ccccc2C1,14.9,-1.1,14.2,41.0*,2.4,i,53.6*
N#Cc1ccccc1OCC(=O)NCc1ccccc1CN1CCCC1,-2.0,.,.,-7.9,-0.5,i,.
CC(C)NC(=O)N(C)C[C@@H]1OCc2cnnn2CCCC(=O)N([C@H](C)CO)C[C@@H]1C,.,.,.,0.5,.,i,.
Cc1cccc(NC(=O)CSc2cc(C)c(C#N)c3nc4ccccc4n23)c1,-4.9,-0.8,0.2,42.9*,1.4,i,1.8
CC(Nc1nc(=S)nc(Nc2ccc(F)cc2)[nH]1)c1ccccc1 (stereo not drawn),3.8,0.0,13.7,31.2*,3.4,i,36.8
Cc1ccc(NC(=O)CC(=O)c2ccc([N+](=O)[O-])cc2)cc1S(=O)(=O)Nc1cccc(Cl)c1,17.1*,2.1,39.1,37.0*,5.5,i,34.9
COCCN(C(=O)CSc1nnc(-c2ccncc2)n1C)c1c(N)n(CC(C)C)c(=O)[nH]c1=O,.,.,.,2.0,.,i,.
Cc1ccccc1NC(=O)C1Cc2ccccc2CN1C(=O)c1ccco1 (stereo not drawn),6.0,-1.0,13.3,4.1,3.2,i,.
Cc1ccc(Cn2nnc3c(=O)[nH]c(C4CCN(S(=O)(=O)c5ccc(S(=O)(=O)NC6CC6)cc5)CC4)nc32)cc1,16.8*,1.9,15.0,30.8*,5.1,i,43.8*

# High-throughput results (PubChem BioAssay)
